In ChEMBL document CHEMBL1151770, “Cespihypotins Q-V, verticillene diterpenoids from Cespitularia hypotentaculata” (2008):

Legend:
Daoy = test: Cytotoxicity against human Daoy cells by MTT assay; type: functional; conditions: read-out: ED50 (the source's name)
Method in brief: (§1)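 Cells grown in serum-supplemented RPMI-1640 at 37 °C, 5% CO2. Seeded at 2880 cells/well for 4 h, then samples added at 1, 10, 20 and 40 µg/mL and incubated 3 days at 37 °C. MTT added for 5 h, formazan dissolved in DMSO, absorbance read at 550 nm. ED50 is the concentration giving 50% reduction of absorbance relative to untreated cells.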

WiDr = test: Cytotoxicity against human WiDr cells by MTT assay; type: functional; conditions: read-out: ED50 (the source's name); method in brief: as §1

| Structure (SMILES) | EC50 (Daoy) | EC50 (WiDr) |
| --- | --- | --- |
| C=C1CC[C@@H]2CC[C@]34O[C@@]3(C2(C)C)[C@@](O)(C/C(C)=C/C(=O)C1)O[C@H]4OC | 40 µM | 54 µM |
| C=C1CC[C@@H]2CCC3=C(C2(C)C)[C@@](OC)(C/C(C)=C/[C@@H](O)C1)O[C@H]3OC [CESPIHYPOTIN Q] | > 55 µM | > 55 µM |
| C=C1CC[C@@H]2CCC3=C([C@@H](C/C(C)=C/C(=O)C1)OC3=O)C2(C)C [CESPIHYPOTIN R] | > 55 µM | 50 µM |
| C=C1CC[C@@H]2CCC(=O)[C@@](O)([C@@H](O)C/C(C)=C/C(=O)C1)C2(C)C [CESPIHYPOTIN T] | 9.3 µM | 7.5 µM |
| C=C1CC[C@@H]2CCC3=C([C@@H](C[C@]4(C)O[C@H]4[C@@H](O)C1)OC3=O)C2(C)C [CESPIHYPOTIN U] | > 60 µM | > 60 µM |
| C=C1CC[C@@H]2CCC3=C(C2(C)C)[C@](O)(C/C(C)=C/[C@@H](O)C1)OC3=O [CESPIHYPOTIN V] | 60 µM | > 60 µM |
| CO[C@@]12[C@H](COC(N)=O)C3=C(C(=O)C(C)=C(N)C3=O)N1C[C@@H]1N[C@@H]12 [MITOMYCIN] | 0.21 µM | 0.18 µM |
